# Screening data from PubChem.
# KCNK9 block: human KCNK9 channel inhibition; HEK293 KCNK9, FluxOR thallium flux fluorescence; active compounds read low; B-score at 10 µM; 1.2% of 310,000 active; AID 488922;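 active = ratio B-score over 3 SD below the library mean, with starting fluorescence within 5 SD of its mean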;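 note: negative B-score means less thallium flux so channel inhibition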
# KCNK3 inh: human KCNK3 channel inhibition, primary screen; O14649; CHO-KCNK3 thallium flux, FluxOR fluorescence; active compounds read low; B-score at 10 µM; 0.84% of 340,000 active; AID 602410;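 active = B-score under library mean minus 4 SD, starting fluorescence ratio at most library mean plus 5 SD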;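 note: more negative B-score means stronger inhibition of thallium flux through KCNK3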
# Target sequence (O14649 whole entry, looked up): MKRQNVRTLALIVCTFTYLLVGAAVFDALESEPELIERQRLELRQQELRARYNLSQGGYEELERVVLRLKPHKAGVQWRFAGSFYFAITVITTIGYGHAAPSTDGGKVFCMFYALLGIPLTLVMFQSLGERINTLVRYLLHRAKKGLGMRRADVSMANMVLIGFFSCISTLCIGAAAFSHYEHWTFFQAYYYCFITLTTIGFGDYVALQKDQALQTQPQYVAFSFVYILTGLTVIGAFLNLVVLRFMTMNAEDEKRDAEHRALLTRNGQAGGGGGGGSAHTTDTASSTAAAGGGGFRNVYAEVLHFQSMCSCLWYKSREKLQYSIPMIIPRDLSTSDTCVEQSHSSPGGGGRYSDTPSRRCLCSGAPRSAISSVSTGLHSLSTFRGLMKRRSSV
# KCNQ1 pot: potentiators or activators of human KCNQ1 potassium channel; P51787; CHO-K1 KCNQ1, thallium flux FluxOR fluorescence; active compounds read high; B-score at 10 µM; 0.35% of 310,000 active; AID 2648;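 active = fluorescence ratio B-score, a plate-corrected score, at least three library SD, with initial intensity B-score within 5 SD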
#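 Material: CHO-K1 cells stably expressing KCNQ1. Medium: assay buffer for compound exposure, DMSO matched across wells. Reagent: K+/Tl+ depolarizing stimulus. Compound dosing: single-concentration screen. Times: 37 °C overnight plating, 90-min dark dye load, 20-min compound pretreatment. Technique: FluxOR Tl+ flux fluorescence.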
# hERG protect: hERG (human) protection from proarrhythmic block; Q12809; CHO-hERG, FluxOR thallium flux, dofetilide IC70 present; activation (rescue from dofetilide block), less the hit threshold, % at 10 µM; 0.51% of 310,000 active;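 active = activation above the mean of controls blocked by dofetilide plus 5 SD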;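 note: thallium influx through hERG after potassium depolarization seen as dye fluorescence rise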
# KCNQ1 inh: blocks the human KCNQ1 potassium channel. P51787. CHO-K1 KCNQ1, FluxOR thallium flux fluorescence; active compounds read high. B-score at 10 µM. 1.3% of 310,000 active;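 active = compounds whose thallium flux B-score, printed positive for inhibition, exceeds three library SD while starting fluorescence stays within three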;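 note: channel opened by potassium depolarization with thallium stimulus after 20 min compound exposure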
# Cl transport mod: modulators of human KCC2 chloride dependent transport; Q9H2X9; KCC2 cells, thallium flux FluoZin-2 fluorescence; B-score of Tl+ flux slope (higher = more flux/activation; lower = inhibition) at 10 µM; 2.2% of 190,000 active; AID 1456;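 active = thallium flux slope and its plate-corrected score both differing from the plate sample mean at a set confidence after two filtering rounds, in either direction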;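 note: slope of fluorescence scaled to starting intensity during 10 to 20 s after thallium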
# KCC2 sec1: confirmation of human KCC2 transport modulators | shares compounds with Cl transport mod | HEK293-KCC2, thallium flux, FluoZin2 fluorescence; active compounds read high | normalised thallium flux (F/F0 slope) at 10 µM | 15% of 3,700 active | AID 1713;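 active = thallium flux slope above the same plate's solvent-only control mean plus 3 SD; inconclusive = the two replicate wells disagree; inactive = no significant difference from solvent-only control wells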
# KCC2 bumet counter: thallium flux persisting under bumetanide in KCC2 cells, counter-screen secondary assay; shares compounds with Cl transport mod; HEK293-KCC2 + bumetanide/ouabain, thallium flux FluoZin2; active compounds read high; normalized thallium flux at 10 µM; 49% of 3,700 active; AID 1714;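 active = thallium entry rate above the same plate's blocked-transporter control wells by more than 3 SD; inconclusive = the two repeat wells disagree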;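 note: raw slope of fluorescence over initial fluorescence between 10 and 20 s after thallium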
# KCC2 secondary2: KCC2 (human) modulation, second secondary assay | shares compounds with Cl transport mod | HEK293-KCC2, thallium flux FluoZin2 fluorescence; actives lie on both sides; F/F0 rise rate, 10–20 s post-thallium | normalized thallium flux at 10 µM | 23% of 3,700 active | AID 1715;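 active = thallium flux slope more than 3 SD above or below the plate's solvent-only control mean, mostly below; inconclusive = the two repeat wells disagreed; inactive = no significant shift from solvent-only controls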;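 note: raw slope with 0.1% DMSO as baseline and bumetanide as block control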
# HEK counter1: acts in parental HEK cells, KCC2 counter-screen | shares compounds with Cl transport mod | HEK293 parental cells, thallium flux FluoZin2, ouabain; baseline-ratio fluorescence slope, 10–20 s after thallium | thallium flux rate (normalised fluorescence) at 10 µM | 46% of 3,700 active;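 active = thallium flux rate significantly above the same plate's solvent-only control wells, beyond their mean plus 3 SD; inconclusive = the two replicate wells gave conflicting results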
# KCC2 ouabain: KCC2 (human) modulation, ouabain retest; AID 1717; shares compounds with Cl transport mod; raw Tl+ flux slope (below DMSO = inhibition, above = activation) at 10 µM; HEK293-KCC2, thallium flux FluoZin2 fluorescence; bidirectional: low = inhibitor, high = activator; 48% of 3,700 active;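 active = thallium flux slope beyond 3 SD from same-plate DMSO control mean in most replicates, usually higher, sometimes lower; inconclusive = repeat tests gave conflicting results; inactive = no significant difference from controls in most replicates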;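 note: slope of initial-normalized fluorescence between seconds 10 and 20 after thallium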
# HEK293 Tl flux2: parental HEK flux effect, counter-screen 2 | shares compounds with Cl transport mod | HEK293 parental, thallium flux FluoZin-2 fluorescence slope | thallium flux slope at 10 µM | 33% of 3,700 active;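 active = thallium flux slope above the same plate's solvent-control mean plus 3 SD in both duplicate wells; inconclusive = duplicate wells that disagreed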;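 note: run without ouabain in cells lacking the KCC2 cotransporter; slope of fluorescence scaled to its starting value between 10 and 20 s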
# Starred values were filed as active, the others as inactive; i = inactive; ? = inconclusive; nt = no result shown. Only some compounds are listed: those with a hit (about 4.1% of all), similar ones and a draw of the others.
SMILES,KCNK9 block,KCNK3 inh,KCNQ1 pot,hERG protect,KCNQ1 inh,Cl transport mod,KCC2 sec1,KCC2 bumet counter,KCC2 secondary2,HEK counter1,KCC2 ouabain,HEK293 Tl flux2
O=C1CCC(C(=O)Nc2nnc(C3CC3)s2)=NN1,i,i,i,-15,i,0.96,nt,nt,nt,nt,nt,nt
COc1ccc(-c2nnc(NC(=O)c3cc(Cl)ccc3Cl)o2)cc1,i,i,i,-13,i,23*,0.0072,0.055*,0.044*,0.039*,0.05*,0.031*
CC(=O)Nc1ccc(SC[C@H](CC(C)C)N2CCN(CCc3ccccc3)CCC2=O)cc1,i,i,i,-12,i,-3.8*,0.0096,0.0057,0.033,0.0069,0.019,0.011
CCOC(=O)c1cnc(-n2nc(C)cc2C)nc1NNc1ncc(-c2ccccc2)cn1,i,nt,i,-8,i,8.5*,0.0067,0.024*,0.032,0.017*,0.027*,0.021*
O=C(NC(=S)Nc1nc(-c2ccc(Br)cc2)cs1)c1ccco1,i,i,i,6.3*,i,5.5*,0.0063,0.0078*,0.029,0.011*,0.021,0.011*
O=C(C1CCCN(Cc2nc(-c3cccs3)no2)C1)N1CCOCC1 (stereo not drawn),i,i,i,-6,i,-0.033,nt,nt,nt,nt,nt,nt
O=C(CCCN1C(=O)c2ccccc2C1=O)NCCCn1ccnc1,i,i,i,-2,i,0.51,nt,nt,nt,nt,nt,nt
Cc1ccc(/C(O)=C2/C(=O)C(=O)N(CCN3CCOCC3)C2c2ccccn2)cc1 (stereo not drawn),i,i,i,-4,i,2.7*,0.0079,?,0.033,?,0.026,0.01
CC1(C)CC(N2CCC(=O)N(C3CC(C)(C)NC(C)(C)C3)C2)CC(C)(C)N1,i,i,i,-2,i,0.16,nt,nt,nt,nt,nt,nt
Nc1nc(CN2CCN(C(c3ccccc3)c3ccccc3)CC2)nc(Nc2ccccc2)n1,i,i,i,-11,i,-0.032,nt,nt,nt,nt,nt,nt
N#Cc1nc(Cc2cccc3ccccc23)oc1NCCCN1CCOCC1,i,i,i,-1,i,-5.6*,?,0.0054,0.03,0.0067,0.014*,0.011*
Oc1ccccc1C1Nc2cccc3cccc(c23)N1,i,i,i,-6,i,0.41,nt,nt,nt,nt,nt,nt
O=C(CCn1c(=S)[nH]c2ccccc2c1=O)N1CCCCC1,i,i,i,-2,i,nt,nt,nt,nt,nt,nt,nt
O=C(c1cccnc1)C1CCCN(Cc2nc(Cc3ccccc3F)no2)C1 (stereo not drawn),i,i,i,-7,i,-0.79,nt,nt,nt,nt,nt,nt
Cc1ccc(C2CC(C(F)(F)F)n3nc(C(=O)NCC4CCCO4)cc3N2)cc1 (stereo not drawn),i,nt,i,-2,i,-4.2*,0.0072,0.005,0.03,0.0079,0.019,0.011
Cc1nc(-c2nc(CC(=O)NNC(=O)c3ccc(Cl)cc3)cs2)cs1,i,i,i,-6,i,0.66,nt,nt,nt,nt,nt,nt
Oc1ccc(-c2csc(-c3ccccc3)n2)cc1O,i,i,i,-20,i,-4.4*,0.0085,?,0.027,0.007,0.021*,0.0097
